# Measured values: the M2OR odorant receptor database
# Experiments:
# [1] = target: T1, Or1m1 (Mus musculus) (UniProt Q8VFM9); settings: stereoisomer not certain
# T1 sequence (whole entry): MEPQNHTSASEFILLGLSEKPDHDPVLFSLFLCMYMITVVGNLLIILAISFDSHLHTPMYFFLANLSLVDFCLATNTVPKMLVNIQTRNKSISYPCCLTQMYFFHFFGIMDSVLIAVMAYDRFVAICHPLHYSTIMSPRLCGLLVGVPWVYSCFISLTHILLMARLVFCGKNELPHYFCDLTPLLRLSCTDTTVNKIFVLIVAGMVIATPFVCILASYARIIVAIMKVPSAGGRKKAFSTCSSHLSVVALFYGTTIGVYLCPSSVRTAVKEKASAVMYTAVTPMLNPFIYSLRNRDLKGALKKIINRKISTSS
# How it was run: (§1)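 Whether a receptor–molecule pair is responsive (active) rests on the original authors' judgment that its measured signal was statistically different from baseline. Pairs without that judgment are non-responsive (inactive). Sources used varied assay methods, commonly transient luciferase assays in mammalian cell lines.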
# [2] = target: T2, Or5ar1 (Mus musculus) (UniProt Q8VGS3); settings: stereoisomer not certain
# T2 sequence (whole entry): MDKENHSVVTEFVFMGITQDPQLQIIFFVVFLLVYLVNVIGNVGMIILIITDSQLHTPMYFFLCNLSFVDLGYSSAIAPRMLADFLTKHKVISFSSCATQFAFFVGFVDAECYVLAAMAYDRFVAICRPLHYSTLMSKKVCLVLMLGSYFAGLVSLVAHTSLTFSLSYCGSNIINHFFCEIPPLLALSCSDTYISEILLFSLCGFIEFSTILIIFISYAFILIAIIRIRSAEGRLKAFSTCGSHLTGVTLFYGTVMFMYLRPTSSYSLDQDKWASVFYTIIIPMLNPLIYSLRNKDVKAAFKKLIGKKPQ
# How it was run: as §1
# 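Also: active if original authors judged signal statistically different from baseline.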
Compound,odorant receptor agonist call [1],odorant receptor agonist call [2]
CC(=O)OCCc1ccccc1,inactive,inactive
CCOC(=O)CC(C)C,inactive,inactive
Cc1ccc(C(C)C)c(O)c1,inactive,inactive
C=C(C)C1CCC(C)C(O)C1 (centres undefined),inactive,inactive
CCCCCCCCOC=O,inactive,inactive
CCSSCC,inactive,inactive
CCCC(C)C(=O)OCC (centres undefined),inactive,inactive
Cc1ccc(OC(=O)C(C)C)cc1,inactive,inactive
CC=Cc1ccc(OC)cc1,inactive,inactive
C=CC(=C)CCC=C(C)C,inactive,inactive
C=C(CC)CCCC(C)(C)O,inactive,inactive
CCC(C)O (centres undefined),inactive,inactive
O=C(O)CCCCCCCCC(=O)O,inactive,inactive
CCOC(=O)C(C)CC (centres undefined),inactive,inactive
CCc1ccc(O)cc1,inactive,inactive
CCCCCC(C)O (centres undefined),inactive,inactive
CC(C)CS,inactive,inactive
CC(C)=CCCC(C)=CCOC(=O)C(C)C,inactive,inactive
CCC=CCCC=CC=O,inactive,inactive
C=CC(C)=CCC=C(C)CCC=C(C)C,inactive,inactive
CCCO,inactive,inactive
CCc1occc(=O)c1O,inactive,inactive
CCCCCCCOC(=O)C(C)C,inactive,inactive
C1CCOC1,inactive,inactive
O=C(OCc1ccccc1)c1ccccc1O,inactive,inactive
CC=C(C)C=O,inactive,inactive
Cc1ccc2c(c1)OCC(=O)CO2,inactive,inactive
